Experimental data as given in ChEMBL document CHEMBL1149086, “Antimalarial and antitumor evaluation of novel C-10 non-acetal dimers of 10beta-(2-hydroxyethyl)deoxoartemisinin” (J Med Chem, 2004).

Columns and labels:
SK-MEL-5 = assay: inhibition against melanoma SK-MEL-5 cell line; assay type: functional; conditions: Homo sapiens
Jurkat [1] = assay: Tested for apoptosis in jurkat cells at a concentration of 3 uM of the compound; assay type: functional, Homo sapiens
How it was run: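 Jurkat cells (>98% viable, <2% background apoptosis) at 1 × 10⁶ cells/mL were exposed to 0–100 μM drug (DMSO) for 24 h at 37 °C in 5% CO₂. Nuclei were stained with 50 μM propidium iodide and 0.1% Triton-X in HBSS for 10 min at 37 °C, then scored as apoptotic by flow cytometry. Triplicate incubations in one experiment, mean ± SD; Kruskal–Wallis test versus DMSO control.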

SW-620 [2] = assay: inhibition against colon SW-620 cancer cell line; assay type: functional; conditions: Homo sapiens
LOX IMVI [3] = assay: inhibition against melanoma LOX IMVI cell line; assay type: functional; conditions: Homo sapiens
HCT-15 [4] = assay: Concentration of the drug required to achieve 50% cytotoxicity against colon HCT-15 cancer cell line; assay type: functional; conditions: Homo sapiens, read-out: LC50 (the source's name)
K562 [5] = assay: inhibition against leukemia K-562 cell line; assay type: functional; conditions: Homo sapiens
COLO 205 [6] = assay: inhibition against colon COLO 205 cancer cell line; assay type: functional; conditions: Homo sapiens
HL-60 = assay: Concentration required to achieve total growth inhibition against leukemia HL-60(TB) cell line; assay type: functional; conditions: Homo sapiens
T47D [7] = assay: inhibition against breast T-47D cancer cell line; assay type: functional; conditions: Homo sapiens
HT-29 = assay: Concentration of the drug required to achieve 50% cytotoxicity against colon HT-29 cancer cell line; assay type: functional; conditions: Homo sapiens, read-out: LC50 (the source's name)
MCF7 [8] = assay: Concentration of the drug required to achieve 50% cytotoxicity against breast MCF-7 cancer cell line; assay type: cell-based; conditions: human
K562 [9] = assay: Concentration of the drug required to achieve 50% cytotoxicity against leukemia K-562 cell line; assay type: functional; conditions: Homo sapiens, read-out: LC50 (the source's name)
CCRF-CEM = assay: Concentration required to achieve total growth inhibition against leukemia CCRF-CEM cell line; assay type: functional; conditions: Homo sapiens
HCT-116 = assay: Concentration required to achieve total growth inhibition against colon HCT116 cancer cell line; assay type: functional; conditions: Homo sapiens
MOLT-4 [10] = assay: Concentration required to achieve total growth inhibition against leukemia MOLT-4 cell line; assay type: functional; conditions: Homo sapiens
SR = assay: Concentration required to achieve total growth inhibition against leukemia SR cell line; assay type: functional; conditions: Homo sapiens
HCC 2998 [11] = assay: inhibition against colon HCC2998 cancer cell line; assay type: functional; conditions: Homo sapiens
Malme-3M = assay: Concentration of the drug required to achieve 50% cytotoxicity against melanoma MALME-3M cell line; assay type: cell-based; conditions: human
RPMI-8226 = assay: inhibition against leukemia RPMI-8226 cell line; assay type: functional; conditions: Homo sapiens
HCT-15 [12] = assay: inhibition against colon HCT-15 cancer cell line; assay type: functional; conditions: Homo sapiens
Plasmodium falciparum = assay: In vitro antimalarial activity against Plasmodium falciparum HB3 by [3H]hypoxanthine uptake; assay type: functional, organism-based
Jurkat [13] = assay: Tested for apoptosis in jurkat cells at a concentration of 0 uM of the compound; assay type: functional, Homo sapiens
How it was run: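 Jurkat cells (1 × 10⁶ cells mL⁻¹; >98% viable, <2% background apoptosis) incubated 24 h at 37 °C with compound (0–100 μM range, in DMSO). Nuclei stained with propidium iodide (50 μM) in HBSS with 0.1% Triton-X for 10 min at 37 °C. Apoptotic nuclei measured by flow cytometry. Mean ± SD of triplicate incubations in one experiment; Kruskal–Wallis test against DMSO control.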

LOX IMVI [14] = assay: Concentration of the drug required to achieve 50% cytotoxicity against melanoma LOX IMVI cell line; assay type: cell-based; conditions: human
SW-620 [15] = assay: Concentration required to achieve total growth inhibition against colon SW-620 cancer cell line; assay type: functional; conditions: Homo sapiens
COLO 205 [16] = assay: Concentration required to achieve total growth inhibition against colon COLO 205 cancer cell line; assay type: functional; conditions: Homo sapiens
NCI/ADR-RES [17] = assay: inhibition against breast NCI/ ADR-RES cancer cell line; assay type: functional; conditions: Homo sapiens
Jurkat [18] = assay: Inhibitory concentration against jurkat cells; assay type: functional, cell-based; conditions: Homo sapiens
How it was run: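 HL60 (2.5 × 10⁴/well) or Jurkat (1 × 10⁵/well) in RPMI-1640 with 10% FBS and 1% L-glutamine, 5% CO2, 37 °C. Exposed to 10⁻¹⁰–10⁻⁴ M for 72 h, final DMSO below 0.5% v/v. [3H]-thymidine (0.5 μCi) added for the final 24 h. Incorporation counted by β-scintillation.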

MCF7 [19] = assay: inhibition against breast MCF-7 cancer cell line; assay type: functional; conditions: Homo sapiens
NCI/ADR-RES [20] = assay: Concentration of the drug required to achieve 50% cytotoxicity against breast NCI/ ADR-RES cancer cell line; assay type: cell-based; conditions: human
T47D [21] = assay: Concentration required to achieve total growth inhibition against breast T-47D cancer cell line; assay type: functional; conditions: Homo sapiens
MOLT-4 [22] = assay: inhibition against leukemia MOLT-4 cell line; assay type: functional; conditions: Homo sapiens
MCF7 [23] = assay: Concentration required to achieve total growth inhibition against breast MCF-7 cancer cell line; assay type: functional; conditions: Homo sapiens
PC-3 = assay: Concentration of the drug required to achieve 50% cytotoxicity against prostate PC-3 cell line; assay type: cell-based; conditions: human
LOX IMVI [24] = assay: Concentration required to achieve total growth inhibition against melanoma LOX IMVI cell line; assay type: functional; conditions: Homo sapiens
HCC 2998 [25] = assay: Concentration required to achieve total growth inhibition against colon HCC2998 cancer cell line; assay type: functional; conditions: Homo sapiens
MOLT-4 [26] = assay: Concentration of the drug required to achieve 50% cytotoxicity against leukemia MOLT-4 cell line; assay type: functional; conditions: Homo sapiens, read-out: LC50 (the source's name)

C[C@H]1[C@@H](CCOP(=O)(OCC[C@H]2O[C@@H]3OC4(C)CC[C@H]5[C@H](C)CC[C@@H]([C@H]2C)[C@@]35OO4)Oc2ccccc2)O[C@@H]2OC3(C)CC[C@H]4[C@H](C)CC[C@@H]1[C@@]24OO3 (single isomer, unassigned)
GI50 (SK-MEL-5): 13 nM | Activity (Jurkat [1]): 8.7% | GI50 (SW-620 [2]): < 10 nM | GI50 (LOX IMVI [3]): 19.1 nM | CC50 (HCT-15 [4]): > 100000 nM | GI50 (K562 [5]): < 10 nM | GI50 (COLO 205 [6]): < 10 nM | TGI (HL-60): 2230 nM | GI50 (T47D [7]): 25.6 nM | CC50 (HT-29): > 100000 nM | LC50 (MCF7 [8]): > 100000 nM | CC50 (K562 [9]): > 100000 nM | TGI (CCRF-CEM): 56000 nM | TGI (HCT-116): > 100000 nM | TGI (MOLT-4 [10]): 11900 nM | TGI (SR): 263 nM | GI50 (HCC 2998 [11]): 64.8 nM | LC50 (Malme-3M): > 100000 nM | GI50 (RPMI-8226): < 10 nM | GI50 (HCT-15 [12]): < 10 nM | IC50 (Plasmodium falciparum): 0.18 nM | Activity (Jurkat [13]): 7.5% | LC50 (LOX IMVI [14]): > 100000 nM | TGI (SW-620 [15]): 100000 nM | TGI (COLO 205 [16]): 170 nM | GI50 (NCI/ADR-RES [17]): 500 nM | IC50 (Jurkat [18]): 13200 nM | GI50 (MCF7 [19]): 106 nM | LC50 (NCI/ADR-RES [20]): > 100000 nM | TGI (T47D [21]): < 10000 nM | GI50 (MOLT-4 [22]): < 10 nM | TGI (MCF7 [23]): > 100000 nM | LC50 (PC-3): > 100000 nM | TGI (LOX IMVI [24]): 15600 nM | TGI (HCC 2998 [25]): 2850 nM | CC50 (MOLT-4 [26]): > 100000 nM
